Assay results from ChEMBL document CHEMBL1145833, “Studies on the synthesis and biological properties of non-carrier-added [(125)I and (131)I]-labeled arylalkylidenebisphosphonates: potent bone-seekers for diagnosis and therapy of malignant osseous lesions” (J Med Chem, 2003).

Assays:
Settings in all cases: in vivo
Mus musculus [1] = species on record: Mus musculus; assay: Distribution of compound in liver tissue of mice after 5 hr injection time was determined; type: ADME, organism-based
Outline: (§1)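 Healthy athymic nude mice (balb/c nu/nu, 20–25 g, both sexes) received 50–400 KBq radioiodinated bisphosphonate in 100 µL phosphate buffer pH 6–7 by tail-vein injection. Three animals were sacrificed per time point. Tissues were excised, weighed and gamma-counted. Values are % injected dose per gram tissue, mean ± 1 SD, n = 3.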

Rattus norvegicus [2] = species on record: Rattus norvegicus; assay: Distribution of compound in liver tissue of rats after 24 hr injection time was determined; type: ADME, organism-based
Outline: (§2)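 Healthy congenitally athymic nude rats (Han rnu/rnu Rowett, 60 g, both sexes) received 0.4 MBq radioiodinated bisphosphonate in 200 µL phosphate buffer pH 7 via tail vein. Three rats were sacrificed 24 h post-injection. Excised organs were weighed and gamma-counted. Values are % injected dose per gram tissue, mean ± 1 SD of three rats.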

Rattus norvegicus [3] = species on record: Rattus norvegicus; assay: Distribution of compound in lung tissue of rats after 24 hr injection time was determined; type: ADME, organism-based; outline: as §2
Mus musculus [4] = species on record: Mus musculus; assay: Distribution of compound in lungs tissue of mice after 0.5 h injection time was determined; type: ADME, organism-based, Lung; outline: as §1
Mus musculus [5] = species on record: Mus musculus; assay: Distribution of compound in lungs tissue of mice after 2 hr injection time was determined; type: ADME, organism-based, Lung; outline: as §1
Mus musculus [6] = species on record: Mus musculus; assay: Distribution of compound in lungs tissue of mice after 24 hr injection time was determined; type: ADME, organism-based, Lung; outline: as §1
Mus musculus [7] = species on record: Mus musculus; assay: Distribution of compound in lungs tissue of mice after 5 hr injection time was determined; type: ADME, organism-based, Lung; outline: as §1
Mus musculus [8] = species on record: Mus musculus; assay: Distribution of compound in skull tissue of mice after 0.5 hr injection time was determined; type: ADME, organism-based; outline: as §1
Mus musculus [9] = species on record: Mus musculus; assay: Distribution of compound in skull tissue of mice after 2 hr injection time was determined; type: ADME, organism-based; outline: as §1
Mus musculus [10] = species on record: Mus musculus; assay: Distribution of compound in skull tissue of mice after 24 hr injection time was determined; type: ADME, organism-based; outline: as §1
Mus musculus [11] = species on record: Mus musculus; assay: Distribution of compound in skull tissue of mice after 5 h injection time was determined; type: ADME, organism-based; outline: as §1
Rattus norvegicus [12] = species on record: Rattus norvegicus; assay: Distribution of compound in skull tissue of rats after 24 hr injection time was determined; type: ADME, organism-based; outline: as §2
Mus musculus [13] = species on record: Mus musculus; assay: Distribution of compound in spleen tissue of mice after 0.5 hr injection time was determined; type: ADME, organism-based; outline: as §1
Mus musculus [14] = species on record: Mus musculus; assay: Distribution of compound in kidneys tissue of mice after 0.5 hr injection time was determined; type: ADME, organism-based, Kidney; outline: as §1
Mus musculus [15] = species on record: Mus musculus; assay: Distribution of compound in kidneys tissue of mice after 2 hr injection time was determined; type: ADME, organism-based, Kidney; outline: as §1
Mus musculus [16] = species on record: Mus musculus; assay: Distribution of compound in kidneys tissue of mice after 24 hr injection time was determined; type: ADME, organism-based, Kidney; outline: as §1
Mus musculus [17] = species on record: Mus musculus; assay: Distribution of compound in kidneys tissue of mice after 5 hr injection time was determined; type: ADME, organism-based, Kidney; outline: as §1
Mus musculus [18] = species on record: Mus musculus; assay: Distribution of compound in liver tissue of mice after 0.5 hr injection time was determined; type: ADME, organism-based; outline: as §1
Mus musculus [19] = species on record: Mus musculus; assay: Distribution of compound in liver tissue of mice after 24 hr injection time was determined; type: ADME, organism-based; outline: as §1
Mus musculus [20] = species on record: Mus musculus; assay: Distribution of compound in heart tissue of mice after 2 hr injection time was determined; type: ADME, organism-based; outline: as §1
Mus musculus [21] = species on record: Mus musculus; assay: Distribution of compound in heart tissue of mice after 24 hr injection time was determined; type: ADME, organism-based; outline: as §1
Mus musculus [22] = species on record: Mus musculus; assay: Distribution of compound in heart tissue of mice after 5 hr injection time was determined; type: ADME, organism-based; outline: as §1
Rattus norvegicus [23] = species on record: Rattus norvegicus; assay: Distribution of compound in heart tissue of rats after 24 hr injection time was determined; type: ADME, organism-based; outline: as §2
Mus musculus [24] = species on record: Mus musculus; assay: Distribution of compound in intestine tissue of mice after 0.5 hr injection time was determined; type: ADME, organism-based; outline: as §1
Mus musculus [25] = species on record: Mus musculus; assay: Distribution of compound in intestine tissue of mice after 2 hr injection time was determined; type: ADME, organism-based; outline: as §1
Mus musculus [26] = species on record: Mus musculus; assay: Distribution of compound in intestine tissue of mice after 24 hr injection time was determined; type: ADME, organism-based; outline: as §1
Mus musculus [27] = species on record: Mus musculus; assay: Distribution of compound in intestine tissue of mice after 5 hr injection time was determined; type: ADME, organism-based; outline: as §1
Rattus norvegicus [28] = species on record: Rattus norvegicus; assay: Distribution of compound in intestine tissue of rats after 24 hr injection time was determined; type: ADME, organism-based; outline: as §2
Rattus norvegicus [29] = species on record: Rattus norvegicus; assay: Distribution of compound in kidney tissue of rats after 24 hr injection time was determined; type: ADME, organism-based; outline: as §2
Mus musculus [30] = species on record: Mus musculus; assay: Distribution of compound in spleen tissue of mice after 2 hr injection time was determined; type: ADME, organism-based; outline: as §1
Mus musculus [31] = species on record: Mus musculus; assay: Distribution of compound in spleen tissue of mice after 24 hr injection time was determined; type: ADME, organism-based; outline: as §1
Mus musculus [32] = species on record: Mus musculus; assay: Distribution of compound in spleen tissue of mice after 5 h injection time was determined; type: ADME, organism-based; outline: as §1
Rattus norvegicus [33] = species on record: Rattus norvegicus; assay: Distribution of compound in spleen tissue of rats after 24 hr injection time was determined; type: ADME, organism-based; outline: as §2
Mus musculus [34] = species on record: Mus musculus; assay: Distribution of compound in stomach tissue of mice after 0.5 hr injection time was determined; type: ADME, organism-based; outline: as §1
Mus musculus [35] = species on record: Mus musculus; assay: Distribution of compound in stomach tissue of mice after 2 hr injection time was determined; type: ADME, organism-based; outline: as §1
Mus musculus [36] = species on record: Mus musculus; assay: Distribution of compound in stomach tissue of mice after 24 hr injection time was determined; type: ADME, organism-based; outline: as §1
Mus musculus [37] = species on record: Mus musculus; assay: Distribution of compound in stomach tissue of mice after 5 hr injection time was determined; type: ADME, organism-based; outline: as §1
Rattus norvegicus [38] = species on record: Rattus norvegicus; assay: Distribution of compound in stomach tissue of rats after 24 hr injection time was determined; type: ADME, organism-based; outline: as §2
Mus musculus [39] = species on record: Mus musculus; assay: Distribution of compound in thyroid tissue of mice after 0.5 hr injection time was determined; type: ADME, organism-based, Thyroid gland
Outline: (§3)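 Healthy athymic nude balb/c nu/nu mice (20–25 g) received 50–400 KBq radioiodinated bisphosphonate in 100 μL phosphate buffer, pH 6–7, by tail-vein injection. Three animals were sacrificed per time point. Thyroid-containing tissue was excised, weighed and gamma-counted. Values are % of injected dose, mean ± 1 SD of three mice.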

Mus musculus [40] = species on record: Mus musculus; assay: Distribution of compound in thyroid tissue of mice after 2 hr injection time was determined; type: ADME, organism-based, Thyroid gland; outline: as §3
Mus musculus [41] = species on record: Mus musculus; assay: Distribution of compound in thyroid tissue of mice after 24 h injection time was determined; type: ADME, organism-based, Thyroid gland; outline: as §3
Mus musculus [42] = species on record: Mus musculus; assay: Distribution of compound in thyroid tissue of mice after 5 h injection time was determined; type: ADME, organism-based, Thyroid gland; outline: as §3
Rattus norvegicus [43] = species on record: Rattus norvegicus; assay: Distribution of compound in thyroid tissue of rats after 24 hr injection time was determined; type: ADME, organism-based, Thyroid gland
Outline: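 Healthy congenitally athymic nude rats (Han rnu/rnu Rowett, 60 g) received 0.4 MBq radioiodinated bisphosphonate in 200 μL phosphate buffer, pH 7, by tail-vein injection. Three rats were sacrificed 24 h after injection. Thyroid-containing tissue was excised, weighed and gamma-counted. Values are % of injected dose, mean ± 1 SD of three rats.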

Mus musculus [44] = species on record: Mus musculus; assay: Distribution of compound in blood tissue of mice after 0.5 hr injection time was determined; type: ADME, organism-based; outline: as §1
Mus musculus [45] = species on record: Mus musculus; assay: Distribution of compound in blood tissue of mice after 2 hr injection time was determined; type: ADME, organism-based; outline: as §1
Mus musculus [46] = species on record: Mus musculus; assay: Distribution of compound in blood tissue of mice after 24 hr injection time was determined; type: ADME, organism-based; outline: as §1
Mus musculus [47] = species on record: Mus musculus; assay: Distribution of compound in blood tissue of mice after 5 h injection time was determined; type: ADME, organism-based; outline: as §1
Rattus norvegicus [48] = species on record: Rattus norvegicus; assay: Distribution of compound in blood tissue of rats after 24 hr injection time was determined; type: ADME, organism-based; outline: as §2
Mus musculus [49] = species on record: Mus musculus; assay: Distribution of compound in femur tissue of mice after 0.5 hr injection time was determined; type: ADME, organism-based; outline: as §1
Mus musculus [50] = species on record: Mus musculus; assay: Distribution of compound in femur tissue of mice after 2 hr injection time was determined; type: ADME, organism-based; outline: as §1
Mus musculus [51] = species on record: Mus musculus; assay: Distribution of compound in femur tissue of mice after 24 hr injection time was determined; type: ADME, organism-based; outline: as §1
Mus musculus [52] = species on record: Mus musculus; assay: Distribution of compound in femur tissue of mice after 5 hr injection time was determined; type: ADME, organism-based; outline: as §1
Rattus norvegicus [53] = species on record: Rattus norvegicus; assay: Distribution of compound in femur tissue of rats after 24 h injection time was determined; type: ADME, organism-based; outline: as §2
Mus musculus [54] = species on record: Mus musculus; assay: Distribution of compound in heart tissue of mice after 0.5 hr injection time was determined; type: ADME, organism-based; outline: as §1
Mus musculus [55] = species on record: Mus musculus; assay: Distribution of compound in liver tissue of mice after 2 h injection time was determined; type: ADME, organism-based; outline: as §1

SMILES: O=P(O)(O)C(O)(Cc1cccc(I)c1)P(=O)(O)O
- Injected (Mus musculus [1]): 2.51%
- Injected (Rattus norvegicus [2]): 0.18%
- Injected (Rattus norvegicus [3]): 0.05%
- Injected (Mus musculus [4]): 5.41%
- Injected (Mus musculus [5]): 1.2%
- Injected (Mus musculus [6]): 0.54%
- Injected (Mus musculus [7]): 0.61%
- Injected (Mus musculus [8]): 24.61%
- Injected (Mus musculus [9]): 26.49%
- Injected (Mus musculus [10]): 21.34%
- Injected (Mus musculus [11]): 19.14%
- Injected (Rattus norvegicus [12]): 5.84%
- Injected (Mus musculus [13]): 2.02%
- Injected (Mus musculus [14]): 18.64%
- Injected (Mus musculus [15]): 13.3%
- Injected (Mus musculus [16]): 5.16%
- Injected (Mus musculus [17]): 7.17%
- Injected (Mus musculus [18]): 3.88%
- Injected (Mus musculus [19]): 2.27%
- Injected (Mus musculus [20]): 0.82%
- Injected (Mus musculus [21]): 0.18%
- Injected (Mus musculus [22]): 0.4%
- Injected (Rattus norvegicus [23]): 0.04%
- Injected (Mus musculus [24]): 1.07%
- Injected (Mus musculus [25]): 1%
- Injected (Mus musculus [26]): 0.16%
- Injected (Mus musculus [27]): 0.45%
- Injected (Rattus norvegicus [28]): 0.03%
- Injected (Rattus norvegicus [29]): 0.36%
- Injected (Mus musculus [30]): 0.77%
- Injected (Mus musculus [31]): 0.49%
- Injected (Mus musculus [32]): 0.47%
- Injected (Rattus norvegicus [33]): 0.09%
- Injected (Mus musculus [34]): 3.22%
- Injected (Mus musculus [35]): 1.79%
- Injected (Mus musculus [36]): 0.13%
- Injected (Mus musculus [37]): 0.38%
- Injected (Rattus norvegicus [38]): 0.05%
- Injected (Mus musculus [39]): 0.51%
- Injected (Mus musculus [40]): 0.19%
- Injected (Mus musculus [41]): 0.06%
- Injected (Mus musculus [42]): 0.49%
- Injected (Rattus norvegicus [43]): 0.02%
- Injected (Mus musculus [44]): 15.92%
- Injected (Mus musculus [45]): 1.36%
- Injected (Mus musculus [46]): 0.09%
- Injected (Mus musculus [47]): 0.82%
- Injected (Rattus norvegicus [48]): 0.01%
- Injected (Mus musculus [49]): 45.03%
- Injected (Mus musculus [50]): 45.54%
- Injected (Mus musculus [51]): 37.79%
- Injected (Mus musculus [52]): 30.3%
- Injected (Rattus norvegicus [53]): 16.44%
- Injected (Mus musculus [54]): 3.35%
- Injected (Mus musculus [55]): 3.36%
